According to ChEMBL document CHEMBL1123815, “Heteroarotinoids. Synthesis, characterization, and biological activity in terms of an assessment of these systems to inhibit the induction of ornithine decarboxylase activity and to induce terminal differentiation of HL-60 cells” (J Med Chem, 1987):

Tests used:
Format in all cases: functional
[1] = biological target: T1, Ornithine decarboxylase (Mus musculus) (UniProt P00860); experiment: Inhibition of TPA induced ODC(Ornithine decarboxylase) activity in mice epidermis at 34 nmol in the presence of TPA compared to control value
T1 sequence (whole entry): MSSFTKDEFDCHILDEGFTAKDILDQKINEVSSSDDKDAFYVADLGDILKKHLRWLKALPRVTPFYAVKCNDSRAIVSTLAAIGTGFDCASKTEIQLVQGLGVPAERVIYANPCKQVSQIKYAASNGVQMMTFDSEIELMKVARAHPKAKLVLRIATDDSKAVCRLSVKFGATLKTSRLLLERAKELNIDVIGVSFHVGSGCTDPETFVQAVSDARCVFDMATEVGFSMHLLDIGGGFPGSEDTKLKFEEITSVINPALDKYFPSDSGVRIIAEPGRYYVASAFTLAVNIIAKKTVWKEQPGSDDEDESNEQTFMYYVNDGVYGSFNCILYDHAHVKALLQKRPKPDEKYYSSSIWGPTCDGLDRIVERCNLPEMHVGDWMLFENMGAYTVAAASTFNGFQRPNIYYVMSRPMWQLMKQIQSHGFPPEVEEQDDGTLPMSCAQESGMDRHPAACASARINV
In short: (§1)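 Mouse epidermis in vivo: retinoid applied to shaved back 1 h before topical 10 nmol TPA. Mice killed 5 h after TPA. Epidermis separated, homogenized and centrifuged at 30000 g. Soluble ODC activity measured as nmol CO2 released per 30 or 60 min per mg protein. Values are mean ± SE of three groups of three mice. Percent inhibition = (acetone+TPA ODC − retinoid ODC)/(acetone+TPA ODC) × 100.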

[2] = biological target: T1, Ornithine decarboxylase (Mus musculus); experiment: Inhibition of TPA induced ODC(Ornithine decarboxylase) activity in mice epidermis at 34 nmol in the presence of TPA; in short: as §1
[3] = biological target: T1, Ornithine decarboxylase (Mus musculus); experiment: Inhibition of TPA induced ODC(Ornithine decarboxylase) activity in mice epidermis at 17 nmol in the presence of 13-cis-retinoic acid + TPA; in short: as §1
[4] = biological target: T1, Ornithine decarboxylase (Mus musculus); experiment: Inhibition of TPA induced ODC(Ornithine decarboxylase) activity in mice epidermis at 17 nmol in the presence of 13-cis-retinoic acid + TPA compared to control value; in short: as §1
[5] = biological target: T1, Ornithine decarboxylase (Mus musculus); experiment: Inhibition of TPA induced ODC(Ornithine decarboxylase) activity in mice epidermis at 0 nmol in the presence of acetone+ TPA; in short: as §1
[6] = biological target: T1, Ornithine decarboxylase (Mus musculus); experiment: Inhibition of TPA induced ODC(Ornithine decarboxylase) activity in mice epidermis at 0 nmol in the presence of acetone + TPA; in short: as §1
[7] = biological target: T1, Ornithine decarboxylase (Mus musculus); experiment: Inhibition of TPA induced ODC(Ornithine decarboxylase) activity in mice epidermis at 17 nmol in the presence of TPA; in short: as §1
[8] = biological target: T1, Ornithine decarboxylase (Mus musculus); experiment: Inhibition of TPA induced ODC(Ornithine decarboxylase) activity in mice epidermis at 0 nmol in the presence of acetone; in short: as §1
[9] = biological target: T1, Ornithine decarboxylase (Mus musculus); experiment: Inhibition of TPA induced ODC(Ornithine decarboxylase) activity in mice epidermis at 17 nmol in the presence of TPA compared to control value; in short: as §1
[10] = biological target: T1, Ornithine decarboxylase (Mus musculus); experiment: Inhibition of TPA induced ODC(Ornithine decarboxylase) activity in mice epidermis at 0 nmol in the presence of acetone+TPA; in short: as §1
[11] = biological target: T1, Ornithine decarboxylase (Mus musculus); experiment: Inhibition of TPA induced ODC(Ornithine decarboxylase) activity in mice epidermis at 34 nmol in the presence of trans-retinoic acid + TPA; in short: as §1
[12] = biological target: T1, Ornithine decarboxylase (Mus musculus); experiment: Inhibition of TPA induced ODC(Ornithine decarboxylase) activity in mice epidermis at 34 nmol in the presence of trans-retinoic acid + TPA compared to control value; in short: as §1

## COC(=O)c1ccc(/C=C(\C)c2ccc3c(c2)C(C)(C)CCO3)cc1
[1]
  inhibition: 43%
[2]
  ODC activity ((nM of CO2) hr-1 (mg of protein)-1): 0.95
[3]
  ODC activity ((nM of CO2) hr-1 (mg of protein)-1): 0.14
[4]
  inhibition: 92%
[5]
  ODC activity ((nM of CO2) hr-1 (mg of protein)-1): 1.67

## COC(=O)c1ccc(/C=C(\C)c2ccc3c(c2)C(C)(C)CO3)cc1
[1]
  inhibition: 72%
[2]
  ODC activity ((nM of CO2) hr-1 (mg of protein)-1): 1.5

## CC(/C=C/C=C(\C)c1ccc2c(c1)C(C)(C)CCS2)=C\C(=O)OCCN1C(=O)c2ccccc2C1=O
[1]
  inhibition: 42%
[2]
  ODC activity ((nM of CO2) hr-1 (mg of protein)-1): 0.97

## CC(/C=C/C=C(\C)c1ccc2c(c1)C(C)(C)CCS2)=C\C(=O)O
[6]
  ODC activity ((nM of CO2) 30min-1 (mg of protein)-1): 0.9
[7]
  ODC activity ((nM of CO2) 30min-1 (mg of protein)-1): 0.1
[8]
  ODC activity ((nM of CO2) 30min-1 (mg of protein)-1): 0
[3]
  ODC activity ((nM of CO2) 30min-1 (mg of protein)-1): 0.1
[4]
  inhibition: 89%
[9]
  inhibition: 89%

## C/C(=C\c1ccc(C=O)cc1)c1ccc2c(c1)C(C)(C)CCO2
[1]
  inhibition: 34%
[2]
  ODC activity ((nM of CO2) hr-1 (mg of protein)-1): 3.5

## CCOC(=O)/C=C(C)/C=C/C=C(\C)c1ccc2c(c1)C(C)(C)CCS2
[7]
  ODC activity ((nM of CO2) 30min-1 (mg of protein)-1): 0
[8]
  ODC activity ((nM of CO2) 30min-1 (mg of protein)-1): 0
[9]
  inhibition: 100%

## C/C(=C\c1ccc(C#N)cc1)c1ccc2c(c1)C(C)(C)CCO2
[1]
  inhibition: 0%
[2]
  ODC activity ((nM of CO2) hr-1 (mg of protein)-1): 1.77

## C/C(=C\c1ccc(CO)cc1)c1ccc2c(c1)C(C)(C)CCO2
[1]
  inhibition: 68%
[10]
  ODC activity: 5.3
[2]
  ODC activity ((nM of CO2) hr-1 (mg of protein)-1): 1.7
[11]
  ODC activity: 1
[12]
  inhibition: 81%

## CC(/C=C/C=C(\C)c1ccc2c(c1)C(C)(C)CCO2)=C\C(=O)O
[1]
  inhibition: 74%
[2]
  ODC activity ((nM of CO2) hr-1 (mg of protein)-1): 1.4
